Assay type in all cases: functional
In assay [1] the test system is Staphylococcus aureus. The assay is described as follows: In vitro antibacterial activity against gram-positive Staphylococcus aureus NCTC 10649M. An outline of the steps: (§1)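 Agar dilution MIC determination following the National Committee for Clinical Laboratory Standards recommendations.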
The next assay concerns Escherichia coli. Description: In vitro antibacterial activity against gram negative Escherichia coli KNK 437. The method, boiled down: as §1
The next assay deals with Burkholderia cepacia. The assay is described as follows: In vitro antibacterial activity against gram negative Pseudomonas cepacia 2961. As to conditions: Burkholderia cepacia; read-out: MIC. An outline of the steps:
as §1

The subject of another assay is Streptococcus pyogenes. The assay is described as follows: In vitro antibacterial activity against gram positive Streptococcus pyogenes 930. The method, boiled down: as §1
A further assay relates to Enterococcus faecium. Description: In vitro antibacterial activity against gram-positive Enterococcus faecium ATCC 8043. To be noted: Enterococcus faecium, ATCC 8043; read-out: MIC. An outline of the steps:
as §1

The test system of assay [2] is Pseudomonas aeruginosa. Description: In vitro antibacterial activity against Gram-negative Pseudomonas aeruginosa 5007. As to conditions: Pseudomonas aeruginosa; read-out: MIC. An outline of the steps: as §1
The subject of assay [3] is Staphylococcus aureus. Description: In vitro antibacterial activity against gram-positive Staphylococcus aureus 1775. An outline of the steps:
as §1

Assay [4] relates to Pseudomonas aeruginosa. The assay is described as follows: In vitro antibacterial activity against gram negative P. aeruginosa DPHP 5263. The method, boiled down: as §1
Where [5] appears, read: Staphylococcus aureus, NCTC 10649, read-out: MIC.
Setting [6] is: Escherichia coli, read-out: MIC.
Where [7] appears, read: Streptococcus pyogenes, read-out: MIC.
Where [8] appears, read: Staphylococcus aureus, read-out: MIC.
The mark [9] stands for this setting: Pseudomonas aeruginosa, DPHP 5263, read-out: MIC.

Values after ≈ are worked out from the molar mass of the structure shown.

`CN[C@H]1CN(c2c(F)cn3c(=O)c(C(=O)O)cc(C4CC4)c3c2C)C[C@@H]1C`: the MIC – broadly, the least concentration at which growth counts as inhibited – came out at 0.05 µg/mL (≈ 0.134 µM) in the assay on Staphylococcus aureus [1] (setting [5]); 0.2 µg/mL (≈ 0.536 µM) with Escherichia coli (setting [6]); 0.78 µg/mL (≈ 2.09 µM) in the assay with Burkholderia cepacia; 0.1 µg/mL (≈ 0.268 µM) in the assay on Streptococcus pyogenes (setting [7]); 0.2 µg/mL (≈ 0.536 µM) in the assay on Enterococcus faecium; 3.1 µg/mL (≈ 8.3 µM) in the assay on Pseudomonas aeruginosa [2]. For the same molecule, the MIC was determined as 0.78 µg/mL (≈ 2.09 µM) in the assay on Staphylococcus aureus [3] (setting [8]) and 12.5 µg/mL (≈ 33.5 µM) with Pseudomonas aeruginosa [4] (setting [9]).

For the molecule `Cc1c(N2CCC(O)C2)c(F)cn2c(=O)c(C(=O)O)cc(C3CC3)c12` (stereo not drawn), the minimal inhibitory concentration (MIC) in the assay with Staphylococcus aureus [1] (setting [5]) stood at 0.005 µg/mL (≈ 0.0144 µM); in the assay with Escherichia coli (setting [6]) it was 0.2 µg/mL (≈ 0.577 µM); with Burkholderia cepacia, 0.1 µg/mL (≈ 0.289 µM); in the assay with Enterococcus faecium, 0.05 µg/mL (≈ 0.144 µM); in the assay with Staphylococcus aureus [3] (setting [8]) it was 0.2 µg/mL (≈ 0.577 µM).

On to `Cc1c(N2CCC(CN)C2)c(F)cn2c(=O)c(C(=O)O)cc(C3CC3)c12` (stereo not drawn), for which the minimal inhibitory concentration (MIC) with Staphylococcus aureus [1] (setting [5]) stood at 0.002 µg/mL (≈ 0.00556 µM); in the assay with Escherichia coli (setting [6]) it was 0.05 µg/mL (≈ 0.139 µM); in the assay with Burkholderia cepacia, 0.39 µg/mL (≈ 1.09 µM); in the assay on Enterococcus faecium, 0.01 µg/mL (≈ 0.0278 µM); in the assay on Staphylococcus aureus [3] (setting [8]), 0.39 µg/mL (≈ 1.09 µM).

On to `Cc1c(N2C[C@@H](N)[C@H](C3CC3)C2)c(F)cn2c(=O)c(C(=O)O)cc(C3CC3)c12` (stereo in doubt; 3t), for which the MIC in the assay on Staphylococcus aureus [1] was 0.01 µg/mL (≈ 0.0259 µM); in the assay with Escherichia coli (setting [6]), 0.1 µg/mL (≈ 0.259 µM); with Burkholderia cepacia, 0.78 µg/mL (≈ 2.02 µM); in the assay on Streptococcus pyogenes (setting [7]), 0.05 µg/mL (≈ 0.13 µM); in the assay with Enterococcus faecium, 0.1 µg/mL (≈ 0.259 µM); with Pseudomonas aeruginosa [2], 0.78 µg/mL (≈ 2.02 µM). For the same molecule, the MIC in the assay with Staphylococcus aureus [3] (setting [8]) is 0.78 µg/mL (≈ 2.02 µM); in the assay on Pseudomonas aeruginosa [4] (setting [9]) it was 6.2 µg/mL (≈ 16.1 µM).

As to `Cc1c(N2C[C@@H]3CCCC[C@]3(N)C2)c(F)cn2c(=O)c(C(=O)O)cc(C3CC3)c12`, the MIC in the assay with Staphylococcus aureus [1] (setting [5]) is 0.05 µg/mL (≈ 0.125 µM); in the assay on Escherichia coli (setting [6]) it was 0.78 µg/mL (≈ 1.95 µM); in the assay with Burkholderia cepacia it was 1.56 µg/mL (≈ 3.91 µM); with Streptococcus pyogenes (setting [7]), 0.2 µg/mL (≈ 0.501 µM); with Enterococcus faecium, 0.2 µg/mL (≈ 0.501 µM); with Pseudomonas aeruginosa [2], 1.56 µg/mL (≈ 3.91 µM). Also, the figures for the minimal inhibitory concentration (MIC) in the assay with Staphylococcus aureus [3] (setting [8]) and in the assay on Pseudomonas aeruginosa [4] (setting [9]) were 1.56 µg/mL (≈ 3.91 µM) and 25 µg/mL (≈ 62.6 µM), respectively.

In the case of `CN[C@@H]1CN(c2c(F)cn3c(=O)c(C(=O)O)cc(C4CC4)c3c2C)C[C@H]1C` (stereo in doubt), the minimum inhibitory concentration (MIC) in the assay with Staphylococcus aureus [1] (setting [5]) turned out to be 0.01 µg/mL (≈ 0.0268 µM); with Escherichia coli, 0.05 µg/mL (≈ 0.134 µM); with Burkholderia cepacia it was 0.78 µg/mL (≈ 2.09 µM); against Streptococcus pyogenes, 0.02 µg/mL (≈ 0.0536 µM); with Enterococcus faecium, 0.1 µg/mL (≈ 0.268 µM); in the assay with Pseudomonas aeruginosa [2], 0.2 µg/mL (≈ 0.536 µM). For the same molecule, the minimal inhibitory concentration (MIC) in the assay with Staphylococcus aureus [3] was found to be 0.39 µg/mL (≈ 1.04 µM); against Pseudomonas aeruginosa [4], 3.1 µg/mL (≈ 8.3 µM).

Regarding `Cc1c(N2C[C@@H]3OCC[C@]3(CN)C2)c(F)cn2c(=O)c(C(=O)O)cc(C3CC3)c12`, the MIC in the assay with Staphylococcus aureus [1] (setting [5]) amounted to 0.005 µg/mL (≈ 0.0125 µM); with Escherichia coli (setting [6]) it was 0.2 µg/mL (≈ 0.498 µM); in the assay on Burkholderia cepacia, 3.1 µg/mL (≈ 7.72 µM); in the assay on Enterococcus faecium, 0.05 µg/mL (≈ 0.125 µM); in the assay on Pseudomonas aeruginosa [2], 0.39 µg/mL (≈ 0.972 µM); in the assay on Staphylococcus aureus [3] (setting [8]), 0.78 µg/mL (≈ 1.94 µM). Further, the MIC in the assay on Pseudomonas aeruginosa [4] (setting [9]) is 6.2 µg/mL (≈ 15.4 µM).

Take `Cc1c(N2C[C@@H]3CCCN[C@@H]3C2)c(F)cn2c(=O)c(C(=O)O)cc(C3CC3)c12`: the minimum inhibitory concentration (MIC) with Staphylococcus aureus [1] (setting [5]) was 0.02 µg/mL (≈ 0.0519 µM); in the assay on Escherichia coli (setting [6]), 0.1 µg/mL (≈ 0.259 µM); with Burkholderia cepacia it was 1.56 µg/mL (≈ 4.05 µM); with Streptococcus pyogenes (setting [7]), 0.05 µg/mL (≈ 0.13 µM); in the assay with Enterococcus faecium, 0.1 µg/mL (≈ 0.259 µM); in the assay on Pseudomonas aeruginosa [2] it was 0.39 µg/mL (≈ 1.01 µM). Besides, the MIC in the assay on Staphylococcus aureus [3] (setting [8]) was 0.78 µg/mL (≈ 2.02 µM).

Turning to `Cc1c(N2CCC(N(C)C3CC3)C2)c(F)cn2c(=O)c(C(=O)O)cc(C3CC3)c12` (stereo not drawn), the MIC with Staphylococcus aureus [1] (setting [5]) turned out to be 0.05 µg/mL (≈ 0.125 µM); in the assay with Escherichia coli (setting [6]), 0.39 µg/mL (≈ 0.976 µM); with Burkholderia cepacia, 3.1 µg/mL (≈ 7.76 µM); with Streptococcus pyogenes (setting [7]), 0.2 µg/mL (≈ 0.501 µM); with Enterococcus faecium, 0.2 µg/mL (≈ 0.501 µM); in the assay on Pseudomonas aeruginosa [2], 0.78 µg/mL (≈ 1.95 µM). The minimum inhibitory concentration (MIC) was 1.56 µg/mL (≈ 3.91 µM) with Staphylococcus aureus [3] (setting [8]) and 100 µg/mL (≈ 250 µM) in the assay with Pseudomonas aeruginosa [4] (setting [9]).

With `Cc1c(N2CCC(CNCCF)C2)c(F)cn2c(=O)c(C(=O)O)cc(C3CC3)c12` (stereo not drawn), the MIC in the assay on Staphylococcus aureus [1] (setting [5]) was 0.002 µg/mL (≈ 0.00493 µM); in the assay with Escherichia coli (setting [6]), 0.2 µg/mL (≈ 0.493 µM); in the assay on Burkholderia cepacia, 3.1 µg/mL (≈ 7.65 µM); in the assay on Streptococcus pyogenes (setting [7]), 0.002 µg/mL (≈ 0.00493 µM); in the assay on Enterococcus faecium, 0.02 µg/mL (≈ 0.0493 µM); with Pseudomonas aeruginosa [2], 0.78 µg/mL (≈ 1.92 µM). In addition, the results for the minimum inhibitory concentration (MIC) in the assay on Staphylococcus aureus [3] (setting [8]) and in the assay on Pseudomonas aeruginosa [4] (setting [9]) were 0.1 µg/mL (≈ 0.247 µM) and 12.5 µg/mL (≈ 30.8 µM), respectively.

In the case of `Cc1c(N2CCCC(N)C2)c(F)cn2c(=O)c(C(=O)O)cc(C3CC3)c12` (stereo not drawn), the MIC worked out at 0.01 µg/mL (≈ 0.0278 µM) in the assay with Staphylococcus aureus [1] (setting [5]); 0.1 µg/mL (≈ 0.278 µM) in the assay with Escherichia coli (setting [6]); 0.78 µg/mL (≈ 2.17 µM) with Burkholderia cepacia; 0.02 µg/mL (≈ 0.0556 µM) in the assay on Streptococcus pyogenes (setting [7]); 0.05 µg/mL (≈ 0.139 µM) in the assay with Enterococcus faecium; 0.2 µg/mL (≈ 0.556 µM) in the assay with Pseudomonas aeruginosa [2]. Also, the minimal inhibitory concentration (MIC) in the assay on Staphylococcus aureus [3] (setting [8]) was determined as 0.39 µg/mL (≈ 1.09 µM); in the assay with Pseudomonas aeruginosa [4] (setting [9]) it was 3.1 µg/mL (≈ 8.63 µM).

As for `Cc1c(N2CCCCC2)c(F)cn2c(=O)c(C(=O)O)cc(C3CC3)c12`, the MIC was found to be 0.05 µg/mL (≈ 0.145 µM) in the assay with Staphylococcus aureus [1] (setting [5]); 3.1 µg/mL (≈ 9 µM) in the assay with Escherichia coli (setting [6]); 3.1 µg/mL (≈ 9 µM) with Burkholderia cepacia; 0.2 µg/mL (≈ 0.581 µM) in the assay on Streptococcus pyogenes (setting [7]); 0.39 µg/mL (≈ 1.13 µM) in the assay with Enterococcus faecium; 3.1 µg/mL (≈ 9 µM) in the assay with Pseudomonas aeruginosa [2]. Also, the results for the MIC with Staphylococcus aureus [3] (setting [8]) and in the assay on Pseudomonas aeruginosa [4] (setting [9]) were 0.78 µg/mL (≈ 2.26 µM) and over 100 µg/mL, respectively.

As for `Cc1c(N2CC[C@@H](N)C2)c(F)cn2c(=O)c(C(=O)O)cc(C3CC3)c12`, the minimal inhibitory concentration (MIC) with Staphylococcus aureus [1] (setting [5]) stood at 0.02 µg/mL (≈ 0.0579 µM); in the assay on Escherichia coli (setting [6]), 0.05 µg/mL (≈ 0.145 µM); in the assay with Burkholderia cepacia, 0.78 µg/mL (≈ 2.26 µM); in the assay with Enterococcus faecium, 0.05 µg/mL (≈ 0.145 µM); in the assay with Staphylococcus aureus [3] (setting [8]), 1.56 µg/mL (≈ 4.52 µM).

The values above are taken from ChEMBL document CHEMBL1132437, “Synthesis and antimicrobial activity of 4H-4-oxoquinolizine derivatives: consequences of structural modification at the C-8 position” (1999).
